Experimental data reported in ChEMBL document CHEMBL1629564, “Mechanisms accounting for fluoroquinolone resistance in Escherichia coli clinical isolates” (2009).
Values after ≈ are worked out from the molar mass of the structure shown.

What was measured:
Escherichia coli [1] = assay: Antimicrobial activity against Escherichia coli K-12 harboring gyrA A83 mutant gene by agar dilution method; assay type: functional
Escherichia coli [2] = assay: Antimicrobial activity against Escherichia coli K-12 harboring gyrA L83, N87 mutant gene by agar dilution method; assay type: functional
Escherichia coli [3] = assay: Antimicrobial activity against Escherichia coli K-12 harboring gyrA L83, N87 and parC K84 mutant gene by agar dilution method; assay type: functional
Escherichia coli [4] = assay: Antimicrobial activity against Escherichia coli K-12 harboring gyrA L83, N87 and parC I80 mutant gene by agar dilution method; assay type: functional
Escherichia coli [5] = assay: Antimicrobial activity against Escherichia coli […] harboring gyrA L83, N87, parC I80 and parE M464 mutant gene by agar dilution method; assay type: functional, K-12
In short: (§1)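 Clinical E. coli isolates, with topoisomerase QRDR genotype (gyrA, gyrB, parC, parE) found by PCR sequencing. MICs for ciprofloxacin, gatifloxacin, levofloxacin and norfloxacin were measured by CLSI agar dilution using a modified dilution scheme. Where the agar dilution MIC was <1 μg/ml, the value came from at least two Etest measurements.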

Escherichia coli [6] = assay: Antimicrobial activity against […] harboring gyrA L83, N87, parC I80 and parE […] mutant gene by agar dilution method; assay type: functional, K-12; in short: as §1
Escherichia coli [7] = assay: Antimicrobial activity against Escherichia coli K-12 harboring gyrA L83, N87 and parC I80, G84 mutant gene by agar dilution method; assay type: functional
Escherichia coli [8] = assay: Antimicrobial activity against […] harboring gyrA L83, N87, gyrB T471 and parC I80, G84 mutant gene by agar dilution method; assay type: functional, K-12; in short: as §1
Escherichia coli [9] = assay: Antimicrobial activity against Escherichia coli […] harboring gyrA L83, N87, parC I80, K84 and parE D460 mutant gene by agar dilution method; assay type: functional, K-12; in short: as §1
Escherichia coli [10] = assay: Antimicrobial activity against Escherichia coli K-12 harboring gyrA L83, Y87 mutant gene by agar dilution method; assay type: functional
Escherichia coli [11] = assay: Antimicrobial activity against Escherichia coli K-12 harboring gyrA L83, Y87 and parC K84 mutant gene by agar dilution method; assay type: functional
Escherichia coli [12] = assay: Antimicrobial activity against Escherichia coli K-12 harboring gyrA L83, Y87 and parC I80 mutant gene by agar dilution method; assay type: functional
Escherichia coli [13] = assay: Antimicrobial activity against Escherichia coli […] harboring gyrA L83, Y87, parC I80 and parE A458 mutant gene by agar dilution method; assay type: functional, K-12; in short: as §1
Escherichia coli [14] = assay: Antimicrobial activity against Escherichia coli K-12 harboring gyrA L83, Y87 and parC I80, G84 mutant gene by agar dilution method; assay type: functional
Escherichia coli [15] = assay: Antimicrobial activity against Escherichia coli harboring gyrA L83, Y87, parC I80, G84 and parE A458 mutant gene by agar dilution method
Escherichia coli [16] = assay: Antimicrobial activity against Escherichia coli K-12 harboring by agar dilution method; assay type: functional

`C[C@H]1COc2c(N3CCN(C)CC3)c(F)cc3c(=O)c(C(=O)O)cn1c23.C[C@H]1COc2c(N3CCN(C)CC3)c(F)cc3c(=O)c(C(=O)O)cn1c23.O` [LEVOFLOXACIN] showed an MIC (Escherichia coli [1]) of 0.168 µg/mL, an MIC (Escherichia coli [2]) of 10 µg/mL and an MIC (Escherichia coli [3]) of 50 µg/mL. The MIC (Escherichia coli [4]) was 8 µg/mL, the MIC (Escherichia coli [5]) was 50 µg/mL and the MIC (Escherichia coli [6]) was 20 µg/mL. For the same compound, the MIC (Escherichia coli [7]) was 50 µg/mL, the MIC (Escherichia coli [8]) was 30 µg/mL and the MIC (Escherichia coli [9]) was 50 µg/mL. The MIC (Escherichia coli [10]) was 2 µg/mL, the MIC (Escherichia coli [11]) was 50 µg/mL and the MIC (Escherichia coli [12]) was 10 µg/mL. The MIC (Escherichia coli [13]) was 50 µg/mL, the MIC (Escherichia coli [14]) was 50 µg/mL and the MIC (Escherichia coli [15]) was 200 µg/mL.
Work on `O=C(O)c1cn(C2CC2)c2cc(N3CCNCC3)c(F)cc2c1=O` [CIPROFLOXACIN] yielded an MIC (Escherichia coli [9]) of 200 µg/mL (≈ 604 µM), an MIC (Escherichia coli [11]) of 500 µg/mL (≈ 1510 µM) and an MIC (Escherichia coli [14]) of 40 µg/mL (≈ 121 µM). For the same compound, the MIC (Escherichia coli [15]) was 300 µg/mL (≈ 905 µM).
With `COc1c(N2CCNC(C)C2)c(F)cc2c(=O)c(C(=O)O)cn(C3CC3)c12` (stereo unspecified) [GATIFLOXACIN] the MIC (Escherichia coli [1]) was 0.094 µg/mL (≈ 0.25 µM), the MIC (Escherichia coli [16]) was 0.007 µg/mL (≈ 0.0186 µM) and the MIC (Escherichia coli [2]) was 10 µg/mL (≈ 26.6 µM). It also gave an MIC (Escherichia coli [3]) of 30 µg/mL (≈ 79.9 µM), an MIC (Escherichia coli [4]) of 10 µg/mL (≈ 26.6 µM) and an MIC (Escherichia coli [5]) of 20 µg/mL (≈ 53.3 µM). For the same compound, the MIC (Escherichia coli [6]) was 10 µg/mL (≈ 26.6 µM), the MIC (Escherichia coli [7]) was 10 µg/mL (≈ 26.6 µM) and the MIC (Escherichia coli [8]) was 20 µg/mL (≈ 53.3 µM). The MIC (Escherichia coli [9]) was 20 µg/mL (≈ 53.3 µM), the MIC (Escherichia coli [10]) was 0.5 µg/mL (≈ 1.33 µM) and the MIC (Escherichia coli [11]) was 30 µg/mL (≈ 79.9 µM). For the same compound, the MIC (Escherichia coli [12]) was 10 µg/mL (≈ 26.6 µM), the MIC (Escherichia coli [13]) was 20 µg/mL (≈ 53.3 µM) and the MIC (Escherichia coli [14]) was 10 µg/mL (≈ 26.6 µM). The MIC (Escherichia coli [15]) was 30 µg/mL (≈ 79.9 µM).
`CCn1cc(C(=O)O)c(=O)c2cc(F)c(N3CCNCC3)cc21` [NORFLOXACIN] showed an MIC (Escherichia coli [1]) of 0.194 µg/mL (≈ 0.608 µM), an MIC (Escherichia coli [16]) of 0.023 µg/mL (≈ 0.072 µM) and an MIC (Escherichia coli [2]) of 10 µg/mL (≈ 31.3 µM). For the same compound, the MIC (Escherichia coli [3]) was 200 µg/mL (≈ 626 µM), the MIC (Escherichia coli [4]) was 10 µg/mL (≈ 31.3 µM) and the MIC (Escherichia coli [5]) was 400 µg/mL (≈ 1250 µM). The MIC (Escherichia coli [6]) was 50 µg/mL (≈ 157 µM), the MIC (Escherichia coli [7]) was 200 µg/mL (≈ 626 µM) and the MIC (Escherichia coli [8]) was 200 µg/mL (≈ 626 µM). It also gave an MIC (Escherichia coli [9]) of 400 µg/mL (≈ 1250 µM), an MIC (Escherichia coli [10]) of 8 µg/mL (≈ 25.1 µM) and an MIC (Escherichia coli [11]) of 1000 µg/mL (≈ 3130 µM). For the same compound, the MIC (Escherichia coli [12]) was 50 µg/mL (≈ 157 µM), the MIC (Escherichia coli [13]) was 300 µg/mL (≈ 939 µM) and the MIC (Escherichia coli [14]) was 100 µg/mL (≈ 313 µM). It also gave an MIC (Escherichia coli [15]) of 1000 µg/mL (≈ 3130 µM).
